Legend:
Progesterone receptor = molecular target: T1, Progesterone receptor (Homo sapiens, UniProt P06401); experiment: Displacement of [3H]-methyltrienolone from human progesterone receptor expressed in HEK293 cells; assay type: cell-based
T1 sequence (P06401 whole entry): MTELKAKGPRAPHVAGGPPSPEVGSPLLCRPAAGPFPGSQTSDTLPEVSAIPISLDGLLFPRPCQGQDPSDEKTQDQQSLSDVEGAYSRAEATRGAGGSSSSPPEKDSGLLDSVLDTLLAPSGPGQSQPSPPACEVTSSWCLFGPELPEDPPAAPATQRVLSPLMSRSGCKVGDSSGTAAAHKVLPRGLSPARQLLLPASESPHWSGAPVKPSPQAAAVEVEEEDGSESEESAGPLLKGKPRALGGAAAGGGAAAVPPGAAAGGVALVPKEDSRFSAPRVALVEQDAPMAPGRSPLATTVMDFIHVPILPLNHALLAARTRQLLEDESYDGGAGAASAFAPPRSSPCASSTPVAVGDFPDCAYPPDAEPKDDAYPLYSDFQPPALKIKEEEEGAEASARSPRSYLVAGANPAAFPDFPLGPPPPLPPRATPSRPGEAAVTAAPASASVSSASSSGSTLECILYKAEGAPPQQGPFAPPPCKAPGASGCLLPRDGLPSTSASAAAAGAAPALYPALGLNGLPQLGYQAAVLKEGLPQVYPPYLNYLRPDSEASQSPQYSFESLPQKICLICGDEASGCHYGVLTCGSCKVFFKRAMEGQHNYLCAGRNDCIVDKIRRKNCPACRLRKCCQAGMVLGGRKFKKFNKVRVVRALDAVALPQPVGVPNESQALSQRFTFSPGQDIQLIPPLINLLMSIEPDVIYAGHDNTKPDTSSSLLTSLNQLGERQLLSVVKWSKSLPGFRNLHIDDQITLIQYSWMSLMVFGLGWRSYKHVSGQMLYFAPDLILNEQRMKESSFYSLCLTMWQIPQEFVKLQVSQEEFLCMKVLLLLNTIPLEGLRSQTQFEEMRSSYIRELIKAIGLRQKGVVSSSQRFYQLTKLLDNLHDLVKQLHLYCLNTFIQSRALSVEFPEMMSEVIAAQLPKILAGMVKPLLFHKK
Outline: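 Competition binding used lysates of HEK293 cells overexpressing the human receptor. The tracer was ³H-aldosterone for MR and ³H-methyltrienolone for PR. Competitor was tested from 0.01 nM to 10 μM. IC50 was converted to Ki by Cheng–Prusoff. Values are means of at least three experiments, each run in triplicate.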

Androgen receptor = molecular target: T2, Androgen receptor (Homo sapiens, UniProt P10275); experiment: Displacement of [3H]-methyltrienolone from human androgen receptor expressed in HEK293 cells; assay type: cell-based
T2 sequence (P10275 whole entry): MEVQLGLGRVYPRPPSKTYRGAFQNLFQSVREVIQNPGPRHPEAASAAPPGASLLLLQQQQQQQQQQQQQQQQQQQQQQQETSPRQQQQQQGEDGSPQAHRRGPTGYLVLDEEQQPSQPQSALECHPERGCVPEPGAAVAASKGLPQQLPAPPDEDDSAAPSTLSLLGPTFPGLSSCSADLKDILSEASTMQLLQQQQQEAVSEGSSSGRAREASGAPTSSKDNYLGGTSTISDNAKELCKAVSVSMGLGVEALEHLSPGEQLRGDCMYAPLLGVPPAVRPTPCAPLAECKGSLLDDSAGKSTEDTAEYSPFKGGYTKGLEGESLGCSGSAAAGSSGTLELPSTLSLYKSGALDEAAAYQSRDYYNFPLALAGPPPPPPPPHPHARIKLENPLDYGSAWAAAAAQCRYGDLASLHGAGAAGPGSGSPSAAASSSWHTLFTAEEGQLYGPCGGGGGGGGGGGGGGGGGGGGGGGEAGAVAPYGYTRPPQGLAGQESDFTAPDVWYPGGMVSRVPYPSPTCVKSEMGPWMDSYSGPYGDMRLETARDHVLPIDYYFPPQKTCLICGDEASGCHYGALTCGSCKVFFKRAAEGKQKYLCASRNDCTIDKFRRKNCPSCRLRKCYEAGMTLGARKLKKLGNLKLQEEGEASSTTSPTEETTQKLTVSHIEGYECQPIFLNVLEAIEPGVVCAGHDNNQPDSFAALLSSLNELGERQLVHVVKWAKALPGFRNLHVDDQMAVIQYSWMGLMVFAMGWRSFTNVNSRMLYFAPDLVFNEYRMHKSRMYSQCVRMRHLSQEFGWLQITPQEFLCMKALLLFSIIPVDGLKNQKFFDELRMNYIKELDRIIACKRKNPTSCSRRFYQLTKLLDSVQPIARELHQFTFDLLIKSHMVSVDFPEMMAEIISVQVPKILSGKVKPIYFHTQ

[1] = Antiinflammatory activity in human CCD-39SK cells assessed as inhibition of IL-1beta-induced IL-6 production incubated for 60 mins prior to IL-1beta induction measured after 24 hrs; assay type: functional, cell-based
Outline: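 CCD-39SK fibroblasts (20 000/well) were grown in MEM with 2% charcoal/dextran-treated FBS. Cells were pretreated with compound for 60 min, then stimulated with rhIL-1β (1 ng/mL final) for 24 h at 37 °C. IL-6 in clarified supernatant was measured. […] Ten-point half-log dilutions were used, each in triplicate.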

Glucocorticoid receptor = molecular target: T3, Glucocorticoid receptor (Homo sapiens, UniProt P04150); experiment: Displacement of [3H]-dexamethasone from human glucocorticoid receptor expressed in HEK293 cells; assay type: cell-based
T3 sequence (P04150 whole entry): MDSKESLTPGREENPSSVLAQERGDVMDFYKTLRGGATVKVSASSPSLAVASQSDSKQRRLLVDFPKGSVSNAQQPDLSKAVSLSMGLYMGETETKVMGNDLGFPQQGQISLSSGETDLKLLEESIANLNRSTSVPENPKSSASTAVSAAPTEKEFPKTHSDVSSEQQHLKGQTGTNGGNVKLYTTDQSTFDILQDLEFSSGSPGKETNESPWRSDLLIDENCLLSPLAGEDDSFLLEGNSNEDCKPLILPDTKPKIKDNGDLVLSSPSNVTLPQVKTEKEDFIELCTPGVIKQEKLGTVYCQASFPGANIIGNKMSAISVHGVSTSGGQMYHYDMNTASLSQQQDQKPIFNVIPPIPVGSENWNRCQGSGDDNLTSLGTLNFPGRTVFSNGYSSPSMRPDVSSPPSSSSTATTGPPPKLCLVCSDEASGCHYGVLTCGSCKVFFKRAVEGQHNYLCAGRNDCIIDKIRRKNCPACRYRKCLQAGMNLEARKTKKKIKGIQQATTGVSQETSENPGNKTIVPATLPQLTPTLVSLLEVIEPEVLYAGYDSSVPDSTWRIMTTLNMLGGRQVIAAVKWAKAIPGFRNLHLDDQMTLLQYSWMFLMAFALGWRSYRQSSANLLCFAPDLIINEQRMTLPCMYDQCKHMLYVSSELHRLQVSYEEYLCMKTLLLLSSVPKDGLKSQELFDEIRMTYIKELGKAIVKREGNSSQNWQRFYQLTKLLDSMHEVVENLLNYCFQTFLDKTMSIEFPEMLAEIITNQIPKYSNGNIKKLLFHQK

Ki (Progesterone receptor) [nM] | Ki (Androgen receptor) [nM] | IC50 [1] [nM] | Ki (Glucocorticoid receptor) [nM] | SMILES
6.17 | 5.98 | 9.32 | 0.257 | C/C(=C1/c2ccccc2COc2ccccc21)c1cccc(NS(C)(=O)=O)c1
15.5 | 9.74 | 4.8 | 0.146 | CC/C(=C1/c2ccccc2COc2ccccc21)c1cccc(NS(C)(=O)=O)c1
99 | 418 | 75.9 | 0.226 | CS(=O)(=O)Nc1cccc(C=C2c3ccccc3CCc3ccccc32)c1
26.8 | 239 | 4.38 | 0.268 | CC/C(=C1\c2ccccc2OCc2cccc(OC)c21)c1cccc(NS(C)(=O)=O)c1

Source: ChEMBL document CHEMBL3120138, “Glucocorticoid receptor modulators informed by crystallography lead to a new rationale for receptor selectivity, function, and implications for structure-based design” (J Med Chem, 2014)
